Laboratory results as given in ChEMBL document CHEMBL1165945, “Study of benzo[a]phenazine 7,12-dioxide as selective hypoxic cytotoxin-scaffold. Identification of aerobic-antitumoral activity through DNA fragmentation” (Bioorg Med Chem, 2010).
Activity calls are given as the source filed them. No cut-off for these calls is given here.

Columns and labels:
Calf thymus DNA [1] = assay: Binding affinity to calf thymus DNA assessed as ratio of final absorbance area to the absorbance at 100 uM after 24 hrs by UV spectrophotometer analysis relative to control; type: nucleic-acid assay; conditions: Bos taurus
How it was run: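 Calf thymus DNA was stirred 24 h at 4 °C in 10 mM Tris–HCl pH 7.4, then diluted. Compound at 10^-4 M (≤5% solvent) was diluted in water to 2 × 10^-5 M. This was mixed 1:1 by volume with the DNA solution and rotated 24 h. UV spectra were taken at 20 °C. The ratio is the area of a 20 nm band centred on λmax at 24 h over that at 0 h (a24/a0).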

Calf thymus DNA [2] = assay: Binding affinity to calf thymus DNA assessed as change in melting temperature by UV spectrophotometer analysis; type: nucleic-acid assay; conditions: Bos taurus
How it was run: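 Calf thymus DNA in 10 mM Tris–HCl pH 7.4 was mixed with compound at a 1:1 DNA:BPDO ratio. Thermal denaturation was followed as the change in absorbance at 260 nm with temperature, in a 1-cm cell.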

[3] = Cytotoxicity against chinese hamster V79 cells assessed as survival fraction under hypoxic condition at 20 uM after 7 days by crystal violet staining relative to control; type: cell-based, Cricetulus griseus; conditions: read-out: Activity
How it was run: (§1)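 V79 suspension cultures were set at 2 × 10^4 cells/mL in EMEM with 10% FBS and 10 mM HEPES, under aerobic or hypoxic gassing. Compound at 20 µM was added 30 min after gassing began, in duplicate flasks, with a DMSO negative control. After 2 h the cells were replated (10^2–10^3 cells) for 7 days at 37 °C. Colonies of >64 cells were counted after crystal violet staining. SF = PEtreated/PEcontrol × 100; values are means of two experiments.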

[4] = Cytotoxicity against chinese hamster V79 cells assessed as survival fraction under normoxic condition at 20 uM after 7 days by crystal violet staining relative to control; type: cell-based, Cricetulus griseus; conditions: read-out: Activity; how it was run: as §1
Caco-2 = assay: Cytotoxicity against human Caco-2 cells assessed as induction of DNA fragmentation under oxic condition at 10 uM after 24 hrs using ethidium bromide staining by agarose gel electrophoresis; type: functional, cell-based
How it was run: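 Caco-2 cells were seeded at 2 × 10^6 cells/well in 100-mm plates and exposed for 24 h under oxic conditions. Chromosomal DNA was then isolated and run on a 1% agarose gel with ethidium bromide staining to visualise fragmentation. The assay was repeated on four separate occasions.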

SMILES	Ratio (Calf thymus DNA [1])	viability at 168 h, 20 µM [3] [%]	viability at 168 h, 20 µM [4] [%]	also measured
CCOc1ccc(-c2nc3cc(-c4nc5cc(N6CCN(C)CC6)ccc5[nH]4)ccc3[nH]2)cc1	0.57			
COc1cc(NS(C)(=O)=O)ccc1Nc1c2ccccc2nc2ccccc12	0.3			
Nc1ccc2cc3ccc(N)cc3nc2c1				ΔTm (Calf thymus DNA [2]): 12 °C
CC[n+]1c(-c2ccccc2)c2cc(N)ccc2c2ccc(N)cc21	0.5			
COc1ccc2c(c1)[n+]([O-])c1c3ccccc3ccc1[n+]2[O-]	1	44	88	
[O-][n+]1c2ccccc2[n+]([O-])c2c3ccccc3ccc21	1	45	40	
[O-][n+]1c2ccccc2[n+]([O-])c2c3ccccc3c(O)cc21	0	93	100	
O=C1c2c(O)ccc(O)c2C(=O)c2c(NCCNCCO)ccc(NCCNCCO)c21	0			
CN[C@@H]1C[C@H]2O[C@@](C)([C@@H]1OC)n1c3ccccc3c3c4c(c5c6ccccc6n2c5c31)C(=O)NC4				Activity (Caco-2): Active
